Shown are actives, neighbours in structure and some others; about 3.3% of the full set was active somewhere.
PfM18AAP inh-1 – blocks P. falciparum M18 aspartyl aminopeptidase | recombinant PfM18AAP, H-Glu-NHMec fluorogenic cleavage | inhibition, % at 7.35 µM | actives 1.2% (n = 290,000);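 active means inhibition above the campaign mean inhibition over all tested compounds plus 3 SD, cut at about 28% in these data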;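 further: 0% = plate median of test compound wells and 100% = 2 mM ZnCl2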
m5-HT2A agonist – agonists of mouse serotonin 5-HT2A receptor (HTR2A); P35363; CHO-K1 mHTR2A beta-arrestin complementation, luminescence; percent of 30 µM serotonin response; activation, % at 7.6 µM; actives 0.66% (n = 360,000);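 active means activation above a run cutoff, the mean activation of all tested compounds plus 3 SD, cut at about 14% in these data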;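 further: 0% = plate median of compound wells and 100% = 30 µM serotonin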
Arr AP2 block – human beta-arrestin and AP2 interaction inhibition | inhibition, % at 10 µM | actives 0.31% (n = 340,000) | FITC-arrestin peptide / GST-AP2 beads, flow cytometry; AP2 beta2 appendage carries R879A mutation;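 active means inhibition above a set limit, near 3 SD of compounds lacking own fluorescence, cut at about 54% in these data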;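 further: plate controls were DMSO wells for no effect and 5 µM unlabelled arrestin peptide for full effect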
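Measured by: flow cytometry, FL1 (488/535 nm); Material: AP2 appendage R879A on GSH beads; Evaluation: percent response; Timing: pre-incubation 12 min, peptide binding 1 h, room temperature; Also added: 50 nM FITC-arrestin peptide; Medium: PBS with 0.05% Tween 20 and 0.1% BSA.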
NRP1-CendR mod – modulators of CendR peptide binding to human neuropilin-1. actives 0.85% (n = 360,000). O14786. AID 602438. inhibition, % at 25 µM. FAM-RPARPAR peptide binding to NRP-1, fluorescence polarization;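 active means inhibition or corrected inhibition above about 18%, plus a signal ratio from 0.5 to 1.5, limit read from the data, passing the limit was not always enough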
sPLA2-III inh – Blocks human group III sPLA2 activity | Q9NZ20 | AID 743126 | inhibition, % at 12.2 µM | actives 0.56% (n = 370,000) | QFRET BODIPY PC-A2 liposome hydrolysis, fluorescence;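 active means inhibition above mean plus 3 SD of compounds lying within the high and low control bounds, cut at about 19% in these data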;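 further: 0% = median of test compound wells and 100% = no enzyme DMSO wells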
Target sequence (Q9NZ20 whole entry, looked up): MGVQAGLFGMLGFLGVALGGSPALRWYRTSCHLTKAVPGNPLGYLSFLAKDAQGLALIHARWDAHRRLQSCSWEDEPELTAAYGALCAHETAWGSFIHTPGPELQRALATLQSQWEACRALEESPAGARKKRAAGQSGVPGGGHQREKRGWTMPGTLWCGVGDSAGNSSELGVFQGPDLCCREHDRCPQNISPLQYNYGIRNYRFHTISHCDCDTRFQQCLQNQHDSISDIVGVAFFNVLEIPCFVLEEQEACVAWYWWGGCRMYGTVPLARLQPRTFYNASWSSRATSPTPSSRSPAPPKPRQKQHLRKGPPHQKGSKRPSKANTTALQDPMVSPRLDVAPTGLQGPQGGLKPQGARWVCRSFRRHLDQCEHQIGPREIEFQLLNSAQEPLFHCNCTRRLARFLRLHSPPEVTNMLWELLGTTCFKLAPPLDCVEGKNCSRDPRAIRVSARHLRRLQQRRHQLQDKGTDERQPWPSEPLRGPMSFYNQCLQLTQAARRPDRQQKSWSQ
Hep lipid drop – hepatic lipid droplet formation modulation | actives 0.4% (n = 240,000) | AML12 mouse hepatocytes, oleate lipid droplets, BODIPY imaging | inhibition, % at 6.5 µM;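 active means lipid droplet intensity inhibited by at least 50%, with more than 500 cells counted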
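Assay system: AML12 mouse liver cells | Compound dosing: One dose, 6.5 µM compound | Read-out basis: Droplet intensity reduction, % inhibition | Measured by: Fluorescence imaging, 20x objective, two fields per well | Schedule: Overnight treatment with compound plus oleate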
PfM18AAP inh-2 – PfM18AAP inhibition, confirmation. shares compounds with PfM18AAP inh-1. recombinant PfM18AAP, H-Glu-NHMec fluorogenic cleavage. inhibition, % at 7.35 µM. actives 28% (n = 2,400);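 active means mean inhibition over replicate wells above the hit cutoff set for the earlier primary screen, cut at about 29% in these data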;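 further: 0% = median of test compound wells and 100% = 2 mM ZnCl2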
CTSL1 confirm – counter-screen for PFM18AAP inhibitors: confirmation of human cathepsin L inhibitors | inhibition, % at 5.96 µM | purified cathepsin L1, Z-Leu-Arg-MCA fluorescence | shares compounds with PfM18AAP inh-1 | 2,400 tested, under 10 active;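 active means average inhibition across replicates above the hit cutoff set in the earlier primary screen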;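 further: 0% = median of test compound wells and 100% = Z-Phe-Ala-diazomethylketone 1 µM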
Starred values were filed as active, the others as inactive; . = no result shown.

SMILES	PfM18AAP inh-1	m5-HT2A agonist	Arr AP2 block	NRP1-CendR mod	sPLA2-III inh	Hep lipid drop	PfM18AAP inh-2	CTSL1 confirm
CC(=O)Nc1ccc(-c2csc(N/N=C(/C)c3ccccc3)n2)cc1	21	-4	47	-18	6	-12	.	.
CCC1(O)CC2CN(CCc3c([nH]c4ccccc34)C(C(=O)OC)(c3cc4c(cc3OC)N(C=O)C3C(O)(C(=O)OC)C(OC(C)=O)C5(CC)C=CCN6CCC43C65)C2)C1 (stereo not given)	.	-4	-6	-5	16	.	.	.
Nc1nc(Sc2ccc(C(F)(F)F)cc2[N+](=O)[O-])n[nH]1	63*	7	3	2	-6	8	56*	-6
Cc1cc(C(=O)CSc2nc(N)cc(N)n2)c(C)n1-c1cccc(F)c1	34*	-4	-1	-8	13	19	-37	-4
CCCCN=Cc1c(C)[nH]n(-c2ccccc2)c1=S	51*	-3	3	9	18	4	-18	1
COc1cc([N+](=O)[O-])ccc1NC(=S)Nn1cnnc1	84*	-3	18	8	12	1	71*	4
COc1ccc2c(c1)[n+](=O)c(C(C)=O)c(C)n2[O-]	4	3	-1	-1	5	.	.	.
COc1ccc(OC)c(C2NC(=S)NC3=C2N2CCC3CC2)c1 (stereo not given)	44*	2	11	-4	1	4	-49	1
CSc1nc(-c2ccc(C)cc2)[nH]c1S(=O)(=O)c1ccccc1	3	-11	-17	-2	-11	.	.	.
CC(=O)Nc1ccc(N=Nc2ccccc2)cc1[N+](=O)[O-]	.	3	.	-9	5	.	.	.
Cc1c(O)ccc(/C=N/Nc2ncccc2[N+](=O)[O-])c1O	43*	-1	1	-5	12	2	10	1
Clc1ccc(Nc2ncn[nH]2)cc1	34*	3	-14	21	-4	.	18	4
S=C(Nc1ccccc1)Nc1nc2ccccc2n1CCOc1ccc(Br)cc1	-3	-5	4	-9	7	-10	.	.
COc1ccc2c(c1)c(C(=O)N/N=C/c1ccc(O)c(O)c1)c(C)n2C	51*	-2	-3	-12	12	26	40*	2
O=C1c2ccccc2C(=O)N1c1ncn[nH]1	44*	5	-3	-7	0	12	-4	-2
COc1ccc(C2C(C(C)=O)=C(C)N=c3s/c(=C\c4ccco4)c(=O)n32)c(OC)c1 (stereo not given)	37*	-2	10	-10	-4	.	-7	6
O=C(NNc1ccc(-c2csnn2)cc1)c1ccccc1C(F)(F)F	40*	-3	-3	0	5	-6	13	2
O=C(Nc1ccc(N2CCOCC2)cc1)c1csc([C@@H]2O[C@H](CO)[C@H](O)[C@H](O)[C@H]2O)n1	.	2	.	8	4	.	.	.
O=C(O)C(c1ccccc1)N1C(=O)/C(=C\c2ccc(O)c(O)c2)SC1=S (stereo not given)	49*	2	28	-126	-30	3	28*	-2
CC(C)(C)CCN1CCC[C@H](NC(=O)COc2ccc(F)c(Cl)c2)C1	.	.	.	.	-2	.	.	.
Cc1cccnc1NC(=S)NCc1ccco1	32*	2	-5	-10	14	-6	-20	-5
Cc1cccc(N2C(=O)/C(=C/c3cccnc3)SC2=S)c1	22	5	30	8	-4	15	.	.
NC(=O)c1ncn([C@@H]2O[C@H](C(=O)N[C@H](Cc3c[nH]c4ccccc34)C(=O)N3CCN(CC(=O)N4CCCC4)CC3)[C@@H](O)[C@H]2O)n1	.	.	.	.	3	.	.	.
O=c1[nH]c(=S)[nH]c2c1C(c1ccc(Cl)cc1)OC(CCc1ccccc1)C2 (stereo not given)	.	-1	.	11	16	.	.	.
CNC(=S)NNc1nc(N2CCOCC2)nc(N2CCOCC2)n1	41*	1	35	5	12	-1	25	-3
SMILES	PfM18AAP inh-1	m5-HT2A agonist	Arr AP2 block	NRP1-CendR mod	sPLA2-III inh	Hep lipid drop	PfM18AAP inh-2	CTSL1 confirm
CC(C)Cn1c(N)c(C(=O)COC(=O)c2ccc(Cl)cc2)c(=O)n(C)c1=O	6	-1	-11	1	-15	-18	.	.
CCc1nnc(NC(=O)CN2CCC(O)(c3ccccc3OC)CC2)s1	1	-1	-4	-4	-1	.	.	.
Nc1nc(-c2ccco2)c(-c2ccco2)s1	38*	4	29	-31	1	.	-49	-4
CN(Cc1ccccc1)C(=O)c1ccc2sc([C@H]3C[C@H](O)[C@@H](CO)O3)nc2c1	.	-5	.	-1	12	.	.	.
O=C(/C=C/c1cccnc1)c1ccc([N+](=O)[O-])cc1	32*	-3	6	8	1	30	13	-4
COC(=O)[C@]12C[C@H](CC(=O)NCc3cccc4ccccc34)C(=O)N(Cc3ccccc3)C1=C[C@H](C(C)C)O[C@@H]2C1CC1	.	.	.	.	1	.	.	.
CCCCNC(=S)NNC(=O)c1cccnc1	0	4	-8	-4	8	4	.	.
c1cc2c3c(cccc3c1)NC1(CCCCCC1)N2	2	-1	52	0	15	-18	.	.
Cc1nnc(N/N=C/c2ccc(-c3ccc(Br)cc3)o2)n1N	51*	-4	15	-2	-4	-13	3	2
Cc1ccc(-n2c(-c3ccco3)n[nH]c2=S)cc1	32*	2	-23	9	10	-20	-5	-5
O=C(O)CCC(=O)Nc1ccc(N2CCCCCC2)cc1	44*	6	8	1	6	-1	-1	1
CC(C)(C)c1ccc(C(=O)Nc2cc(Cl)ccc2C(=O)O)cc1	.	.	.	.	-34	.	.	.
CC(C)C[C@@H]1COc2cc(N3CCOCC3)ccc2S(=O)(=O)N1	.	.	.	.	10	.	.	.
Cc1c2cc(O)c(=O)cc-2oc2cc(O)c(O)cc12	29*	4	-252	132	6	-1	42*	-1
COc1cc(NC(=O)CN2C(=O)C(c3ccccc3)=NC23CCCCCC3)cc(OC)c1	-5	-3	-6	11	-24	6	.	.
Cc1cccc(C(=O)NC(=S)NNC(=O)Cc2ccccc2)c1	38*	5	42	2	2	-4	-40	3
COc1ccc(S[C@]2(C(=O)N(C)C)CC(=O)N(C(=O)c3ccccc3)[C@@H]2c2ccc(OC)cc2)cc1	.	.	.	.	1	.	.	.
CN(C)CCCNC(=O)c1c(N)[nH]c(C(=O)c2ccc(Br)cc2)c1-c1ccc(Br)cc1	.	.	.	.	11	.	.	.
